# According to paper PMC5360466 (Hepatology (Baltimore, Md.), 2017):
# Entries after “also recorded” stand apart in the source; their conditions may differ.
# Columns and labels:
# [1] = test system: RRV; test: RRV binding; format: cell-based; settings: for effect on RRV-cholangiocyte binding: peptides at varying concentrations, 4°C
# Procedure, shortened: (§1)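 Confluent mouse or H69 cholangiocytes were pretreated with peptide (1 mM, or varying concentrations). Cells, medium and virus were chilled to 4°C, then inoculated and held 1 h at 4°C. Cells were washed twice and freeze/thawed twice. Bound virus (cell fraction) and unbound virus (washes plus inoculum) were titred by focus forming assay, and attached virus was expressed as % of inoculum. DGEA and GHRP peptides served as controls. Data are mean ± standard error, ANOVA.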
# [2] = test system: RRV; test: RRV replication; format: cell-based; settings: for inhibition of RRV replication: mouse cholangiocytes pretreated with 1 mM peptide, Fig. 8D; for effect on RRV replication: mouse cholangiocytes pretreated with peptide, concentration not given, Fig. 4B
# Procedure, shortened: (§2)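 Mouse or H69 cholangiocytes were pretreated with peptide in DMEM (1 mM, or varying concentrations) and infected at 4°C, then incubated 18 h at 37°C. Infectious yield was measured by focus forming assay: serial dilutions at 37°C for 14-16 h, acetone fixation, guinea pig anti-rotavirus IgG (1:1000), then FITC anti-guinea pig IgG (1:500), with foci counted by UV microscopy. DGEA and GHRP served as controls.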
# [3] = test system: rotavirus; settings: due to decreased viral entry; cited from earlier work
# [4] = test system: TUCH; test: TUCH binding assay in mouse cholangiocytes; format: cell-based, rotavirus, simian strain; mouse cholangiocytes; settings: mouse cholangiocytes pretreated with 1 mM peptide; Fig. 2A, 3B
# Procedure, shortened: as §1
# [5] = test system: TUCH; test: TUCH viral yield in mouse cholangiocytes; format: cell-based, rotavirus, simian strain; mouse cholangiocytes; settings: mouse cholangiocytes pretreated with 1 mM peptide; Fig. 2B, 3C
# Procedure, shortened: as §2
# [6] = test system: Ro1845; test: Ro1845 binding assay in mouse cholangiocytes; format: cell-based, rotavirus, human strain; mouse cholangiocytes; settings: mouse cholangiocytes pretreated with 1 mM peptide; Fig. 2A, 3B
# Procedure, shortened: as §1
# [7] = test system: Ro1845; test: Ro1845 viral yield in mouse cholangiocytes; format: cell-based, rotavirus, human strain; mouse cholangiocytes; settings: mouse cholangiocytes pretreated with 1 mM peptide; Fig. 2B, 3C
# Procedure, shortened: as §2
# [8] = test system: RRV; test: RRV binding in siRNA-transfected mouse cholangiocytes; format: cell-based, rhesus rotavirus; mouse cholangiocytes; settings: 1 mM peptide, Fig. 8A
# [9] = test system: RRV; test: Murine model of biliary atresia; format: in vivo, BALB/c mice; settings: bile ducts harvested 12 days after infection with RRV and peptide treatment; Fig. 5C
# [10] = test system: GRV; test: GRV binding assay in mouse cholangiocytes; format: cell-based, rotavirus, goat strain; mouse cholangiocytes; settings: mouse cholangiocytes pretreated with 1 mM peptide; Fig. 2A
# Procedure, shortened: as §1
# [11] = test system: GRV; test: GRV viral yield in mouse cholangiocytes; format: cell-based, rotavirus, goat strain; mouse cholangiocytes; settings: mouse cholangiocytes pretreated with 1 mM peptide; Fig. 2B
# Procedure, shortened: as §2
# [12] = test system: RRV; test: RRV binding assay in human cholangiocytes; format: cell-based, rhesus rotavirus; human cholangiocytes (H69)
# Procedure, shortened: as §1
# [13] = test system: RRV; test: RRV replication in human cholangiocytes; format: cell-based, rhesus rotavirus; human cholangiocytes (H69)
# Procedure, shortened: as §2
# [14] = test system: GRV; test: GRV binding assay in H69 cells; format: cell-based, rotavirus, goat strain; human cholangiocytes (H69); settings: Fig. 6C
# Procedure, shortened: as §1
# [15] = test system: GRV; test: GRV viral yield in H69 cells; format: cell-based, rotavirus, goat strain; human cholangiocytes (H69); settings: Fig. 6D
# Procedure, shortened: as §2
# [16] = test system: TUCH; test: TUCH binding assay in H69 cells; format: cell-based, rotavirus, simian strain; human cholangiocytes (H69); settings: Fig. 6C
# Procedure, shortened: as §1
# [17] = test system: TUCH; test: TUCH viral yield in H69 cells; format: cell-based, rotavirus, simian strain; human cholangiocytes (H69); settings: Fig. 6D
# Procedure, shortened: as §2
# [18] = test system: Ro1845; test: Ro1845 binding assay in H69 cells; format: cell-based, rotavirus, human strain; human cholangiocytes (H69); settings: Fig. 6C
# Procedure, shortened: as §1
# [19] = test system: Ro1845; test: Ro1845 viral yield in H69 cells; format: cell-based, rotavirus, human strain; human cholangiocytes (H69); settings: Fig. 6D
# Procedure, shortened: as §2
# [20] = test system: RRV; settings: negative control peptide; cited from earlier work
# [21] = mouse cholangiocytes pretreated with 1 mM peptide, versus serum-free media, Fig. 3B, 4C, 8C
# [22] = mouse cholangiocytes pretreated with peptide, concentration not given, Fig. 4A
substance,measurement,setting,value
FSGIKSTIDAAKSMATNVMKKFKK [reference compound],effect on RRV binding,[1]; [21],no effect
same,inhibition of RRV replication,[2],42.43%
same,viral replication in MA104 cells treated with peptide,[3],reduced viral replication
VRTRISGLY,effect on RRV binding,[1]; [21],no effect
same,effect on TUCH binding,[4],no effect
same,effect on TUCH replication / viral yield,[5],no effect
same,effect on Ro1845 binding,[6],no effect
same,effect on Ro1845 replication / viral yield,[7],no effect
ISRLY,effect on RRV binding,[1]; [21],maintained the ability to inhibit
VSRAY,effect on RRV binding,[1]; [21],unable to exhibit such inhibition
DGEA [reference compound],effect on RRV binding,[1]; [21],significantly inhibited
same,"RRV binding, percent of control (positive control)","[1]; mouse cholangiocytes, concentration not given, Fig. 1B",61.40%
same,effect on TUCH binding,[4],significantly inhibited
same,effect on TUCH replication / viral yield,[5],significantly inhibited
same,effect on Ro1845 binding,[6],significantly inhibited
same,effect on Ro1845 replication / viral yield,[7],significantly inhibited
same,peptide blocking of RRV binding in negative control siRNA cholangiocytes,[8],remained sensitive to DGEA blocking
PTAAGV,effect on RRV-cholangiocyte binding,"[1]; mouse cholangiocytes, Fig. 1B",did not interfere
SSASAW,effect on RRV-cholangiocyte binding,"[1]; mouse cholangiocytes, Fig. 1B",did not interfere
same,histology of extrahepatic bile ducts (hematoxylin and eosin),[9],complete obstruction of their bile ducts
VSGLY,effect on RRV binding,[1]; [21],unable to exhibit such inhibition
MRTRVSGLY,effect on RRV binding,[1]; [21],no effect
same,effect on TUCH binding,[4],no effect
same,effect on TUCH replication / viral yield,[5],no effect
same,effect on Ro1845 binding,[6],no effect
same,effect on Ro1845 replication / viral yield,[7],no effect
VVRLY,effect on RRV binding,[1]; [21],unable to exhibit such inhibition
MRTRVSRLY,effect on RRV binding,[1]; [22],significantly inhibiting
same,effect on RRV replication,[2],significantly inhibiting
KTKIDRSTQISPNTLPD [reference compound],effect on RRV binding,[1]; [21],no effect
same,inhibition of RRV replication,[2],54.50%
same,viral replication in MA104 cells treated with peptide,[3],reduced viral replication
VSRLA,effect on RRV binding,[1]; [21],maintained the ability to inhibit
TRTRVSRLY,effect on RRV binding,[1]; [21],significantly reduced
same,inhibition of RRV binding compared with control,"[1]; mouse cholangiocytes pretreated with 1 mM peptide, Fig. 2A",45.13%
same,effect on RRV binding,[1]; [22],significantly inhibiting
same,inhibition of RRV replication,[2],44.53%
same,effect on RRV replication,[2],significantly inhibiting
same,inhibition of GRV binding compared with control,[10],41.27%
same,"reduction of GRV viral yield, of control",[11],35.51%
same,effect on TUCH binding,[4],no effect
same,effect on TUCH replication / viral yield,[5],no reduction in viral yield; also recorded: no effect
same,effect on Ro1845 binding,[6],no effect
same,effect on Ro1845 replication / viral yield,[7],no reduction in viral yield; also recorded: no effect
same,"RRV binding to human cholangiocytes, of control","[12]; H69 cells, 1 mM peptide, Fig. 6A",65.9%
same,effect on RRV binding to H69 cells,"[12]; strain comparison, Fig. 6C",able to block
same,"RRV replication within human cholangiocytes, of control","[13]; H69 cells, 1 mM peptide, Fig. 6B",57.9%
same,effect on RRV viral yield in H69 cells,"[13]; strain comparison, Fig. 6D",reduced viral yields
same,effect on GRV binding to H69 cells,[14],able to block
same,effect on GRV viral yield in H69 cells,[15],reduced viral yields
same,effect on TUCH binding to H69 cells,[16],no effects
same,effect on TUCH viral yield in H69 cells,[17],no decrease in yield
same,effect on Ro1845 binding to H69 cells,[18],no effects
same,effect on Ro1845 viral yield in H69 cells,[19],no decrease in yield
same,histology of extrahepatic bile ducts (hematoxylin and eosin),[9],mild inflammation with a patent lumen
GHRP,ability to inhibit RRV binding,[20],no ability to inhibit RRV binding
VSRLY,effect on RRV binding,[1]; [21],maintained the ability to inhibit
